For one assay, the target named is T1, Angiotensin II receptor (Homo sapiens, UniProt P30556+P50052).
T1 sequence (P30556 whole entry): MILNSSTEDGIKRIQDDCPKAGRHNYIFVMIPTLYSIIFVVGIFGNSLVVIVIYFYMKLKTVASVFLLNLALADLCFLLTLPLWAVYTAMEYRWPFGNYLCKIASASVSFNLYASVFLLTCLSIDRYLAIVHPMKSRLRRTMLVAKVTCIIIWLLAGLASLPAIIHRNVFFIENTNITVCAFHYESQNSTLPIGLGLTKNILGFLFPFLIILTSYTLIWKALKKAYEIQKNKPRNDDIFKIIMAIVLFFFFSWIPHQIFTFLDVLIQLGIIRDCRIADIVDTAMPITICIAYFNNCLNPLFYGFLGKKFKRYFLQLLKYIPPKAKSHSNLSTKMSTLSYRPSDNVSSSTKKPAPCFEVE
T1 sequence (P50052 whole entry): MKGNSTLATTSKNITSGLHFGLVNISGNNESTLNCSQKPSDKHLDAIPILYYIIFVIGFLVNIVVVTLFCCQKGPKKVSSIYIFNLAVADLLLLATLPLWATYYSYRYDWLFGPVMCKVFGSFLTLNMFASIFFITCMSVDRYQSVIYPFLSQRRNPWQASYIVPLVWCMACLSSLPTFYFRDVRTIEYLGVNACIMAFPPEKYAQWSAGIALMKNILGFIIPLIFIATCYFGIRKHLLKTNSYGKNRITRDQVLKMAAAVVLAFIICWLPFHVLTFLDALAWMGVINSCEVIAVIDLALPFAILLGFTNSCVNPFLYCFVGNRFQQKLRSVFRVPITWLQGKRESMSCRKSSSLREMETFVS
In words: (§1) In vitro antagonist activity, Inhibition of angiotensin II (50 nM) mediated increase in cytosolic [Ca2+] conc. in PLC-PRF-5 cells. It is filed as functional, cell-based. In short, it runs like this: (§2)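 PLC-PRF-5 cells were preincubated with compound, then stimulated with 50 nM angiotensin II. The rise in intracellular cytosolic Ca2+ concentration was measured, and inhibition of that rise is given as IC50.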

Assay [1] deals with T2, Type-1 angiotensin II receptor (Homo sapiens, UniProt P30556).
T2 sequence (P30556 whole entry): T1 sequence (P30556 whole entry)
Briefly: Binding affinity against AT1 in human hepatoma cell line, PLC-PRF-5. The gist of the method: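 Crude membranes from PLC-PRF human hepatoma cells were prepared by lysis in ice-cold Tris/HCl 50 mM, MgCl2 2 mM, pH 7.4, then spun at 30000g. 100 µg protein was incubated 1 h at 25 °C with 3 nM [3H]AII. Nonspecific binding was taken with 1 µM losartan. Compounds were tested at 10-10–10-5 M, with filtration and scintillation counting.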

Assay [2] can be described thus: as §1. It is filed as functional, cell-based. Conditions: Homo sapiens. In short, it runs like this: as §2

This passage reports IC50 and Ki results from ChEMBL document CHEMBL1133771, “Synthesis and pharmacological evaluation of new pyrazolidine-3, 5-diones as AT(1) angiotensin II receptor antagonists” (J Med Chem, 2000).

A value given as a limit tells only on which side of the number the result lay.

One may read the IC50 as the concentration at which inhibition is half-maximal. Read a low IC50 as greater potency. At Angiotensin II receptor, `O=C1N(Cc2ccc(-c3ccccc3-c3nn[nH]n3)cc2)N(c2ccccc2)C(=O)C12CCCC2` returned an IC50 of 89 nM.

As a reminder, the Ki is a dissociation constant, usually derived from enzyme kinetics or from competition with a known ligand. On to `CCCN1C(=O)C2(CCCC2)C(=O)N1Cc1ccc(-c2ccccc2S(=O)(=O)NC(=O)c2ccccc2)cc1`, for which the Ki in assay [1] is 40 nM. The same compound gave an IC50 against Angiotensin II receptor of 52 nM.

With `CCCCN1C(=O)C(C)(CCCC)C(=O)N1Cc1ccc(-c2ccccc2S(=O)(=O)NC(=O)c2ccccc2)cc1` (configuration not stated), the affinity in assay [1], expressed as Ki, was 32 nM. For the same compound, in assay [2], the half-maximal inhibitory concentration (IC50) stood at 33 nM.

`CCCCN1C(=O)C(C)(C)C(=O)N1Cc1ccc(-c2ccccc2S(=O)(=O)NC(=O)c2ccccc2)cc1`: the affinity in assay [1] corresponds to a Ki of 42 nM. Also, at Angiotensin II receptor, the IC50 came out at 26 nM.

The compound `CCCCN1C(=O)C2(CCCC2)C(=O)N1Cc1ccc(-c2ccccc2)cc1` returned an inhibition constant Ki in assay [1] of more than 10000 nM.

On to `CCCCN1C(=O)C2(CCCC2)C(=O)N1Cc1ccc(-c2ccccc2-c2nn[nH]n2)cc1`, for which the affinity in assay [1], expressed as Ki, was 25 nM. In addition, at Angiotensin II receptor, the IC50 amounted to 22 nM. For `CCCCC(=O)NS(=O)(=O)c1ccccc1-c1ccc(CN2C(=O)C3(CCCC3)C(=O)N2CCCC)cc1` the same measures were 13 nM and 15 nM. Consider `CCCCN1C(=O)C2(CCCC2)C(=O)N1Cc1ccc(-c2ccccc2S(=O)(=O)NC(C)(C)C)cc1`, for which the Ki in assay [1] is more than 10000 nM. The same measure, in the same setting: to `CCCCN1C(=O)C2(CCCC2)C(=O)N1Cc1ccc(C(=O)Nc2ccccc2C(=O)O)cc1` belongs 2000 nM; to `CCCCN1C(=O)C2(CCCC2)C(=O)N1Cc1ccc(-c2ccccc2S(N)(=O)=O)cc1`, more than 10000 nM. On the same count and under the same terms, with `CCCCN1C(=O)C2(CCCC2)C(=O)N1Cc1ccc(-c2ccccc2C(=O)O)cc1` the figure was 3160 nM. As to `CCCCN1C(=O)C2(CCCC2)C(=O)N1Cc1ccc(-c2ccccc2S(=O)(=O)NC(=O)c2ccccc2)cc1`, the affinity in assay [1] corresponds to a Ki of 10 nM. Also, at Angiotensin II receptor, the half-inhibitory concentration (IC50) was 12 nM. For `CCCCCN1C(=O)C2(CCCC2)C(=O)N1Cc1ccc(-c2ccccc2S(=O)(=O)NC(=O)c2ccccc2)cc1` the same measures were 25 nM and 28 nM. In assay [1], `O=C1N(Cc2ccccc2)N(Cc2ccc(-c3ccccc3-c3nn[nH]n3)cc2)C(=O)C12CCCC2` returned an inhibition constant Ki of 402 nM.

`CCCCN1C(=O)C2(CCCC2)C(=O)N1Cc1ccc(-c2ccccc2S(=O)(=O)NC(=O)NC2CCCCC2)cc1` registered a Ki in assay [1] of 32 nM. The IC50 at Angiotensin II receptor was found to be 38 nM. In assay [1], `CCCCN1C(=O)C2(CCCC2)C(=O)N1Cc1ccc(NC(=O)c2ccccc2C(=O)O)cc1` gave a Ki of 398 nM.

Regarding `Cc1ccc(N2C(=O)C3(CCCC3)C(=O)N2Cc2ccc(-c3ccccc3-c3nn[nH]n3)cc2)cc1`, the inhibition constant (Ki) in assay [1] was found to be 381 nM. In turn, `CCCCN1C(=O)C2(CCCC2)C(=O)N1Cc1ccc(-c2ccccc2C#N)cc1` returned a Ki in assay [1] of more than 10000 nM.

In turn, `CCCCN1C(=O)C2(CCCC2)C(=O)N1Cc1ccc(C(=O)Nc2cccc(C(=O)O)c2)cc1` gave an inhibitory constant (Ki) in assay [1] of more than 10000 nM.
